In brackets after ≈: the same amount, converted by molar mass.
Columns and labels:
Candida albicans [1] = test: Inhibition of biofilm formation of Candida albicans SC5314 incubated for 48 hrs by XTT assay; assay type: functional, organism-based; details: SC5314, 48 h
How it was run: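 SC5314 pregrown in BHI overnight at 37 °C, washed, and seeded at 2.5 × 10^3 cells/mL in RPMI-1640/MOPS pH 7.0 with diluted compounds (DMSO ≤1% v/v final) for 48 h at 37 °C. Nonadherent cells were removed by two PBS washes and fresh medium added. Biofilm was quantified by XTT at A492. IC50 = concentration at 50% of maximal biofilm formation. Triplicate wells, three separate occasions.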

Candida albicans [2] = test: Growth inhibition of Candida albicans SC5314 assessed as reduction in reduction in metabolic activity incubated for 48 hrs by XTT assay; assay type: organism-based; details: SC5314, 48 h
How it was run: (§1)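 SC5314 grown overnight at 37 °C in BHI, washed in PBS and resuspended in RPMI-1640 with 0.17 M MOPS at pH 7.0. Cells at 2.5 × 10^3 cells/mL were exposed to serial dilutions from 20 mM DMSO stocks (final DMSO ≤1% v/v) for 48 h at 37 °C. Viability was read by XTT (0.1 mg/mL, 1 h, A492). MIC = lowest concentration giving ≥80% drop in metabolic activity, per CLSI M27-A3.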

Candida albicans [3] = test: Potentiation of amphotericin B-induced antimicrobial effect against Candida albicans SC5314 assessed as ratio of MIC for compound plus amphotericin B to MIC for amphotericin B alone incubated for 48 hrs by XTT assay; assay type: functional
How it was run: (§2)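 Checkerboard assay: C. albicans seeded in 96-well format with test compound alone or combined with amphotericin B, in RPMI-1640 plus MOPS, for 48 h at 37 °C. Viability was read by XTT, with MIC = lowest concentration giving ≥80% metabolic reduction. FIC = MIC in combination / MIC alone for each agent; FICI = FICA + FICB.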

Candida albicans [4] = test: Antimicrobial activity against Candida albicans SC5314 in presence of amphotericin B incubated for 48 hrs by XTT assay; assay type: functional; details: SC5314, 48 h; how it was run: as §2
Candida albicans [5] = test: Potentiation of amphotericin B-induced antimicrobial effect against Candida albicans SC5314 assessed as ratio of MIC for compound plus amphotericin B to MIC for compound alone incubated for 48 hrs by XTT assay; assay type: functional; how it was run: as §2
Candida albicans [6] = test: Antimicrobial activity against Candida albicans SC5314 incubated for 48 hrs by XTT assay; assay type: functional; details: SC5314, 48 h; how it was run: as §1
Candida albicans [7] = test: Potentiation of amphotericin B-induced antimicrobial effect against Candida albicans SC5314 incubated for 48 hrs by XTT assay; assay type: functional; how it was run: as §2

| MIC80 (Candida albicans [4]) | MIC80 (Candida albicans [6]) | SMILES | IC50 (Candida albicans [1]) | IC50 (Candida albicans [2]) | Ratio (Candida albicans [3]) | Ratio (Candida albicans [5]) | fractional inhibitory concentration index (FICI) (Candida albicans [7]) |
| --- | --- | --- | --- | --- | --- | --- | --- |
| 1.25 µM | > 100 µM | CC[C@H](C)C[C@H](C)C[C@H](C)[C@@H](O[C@@H]1O[C@H](CO)[C@@H](O)[C@H](O)[C@@H]1O)[C@@H](C)/C=C(\C)[C@@H](O)[C@@H](C)/C=C(\C)[C@@H](O)[C@@H](C)/C=C(\C)C(=O)OC[C@@H](O)[C@@H](O)[C@H](O)CO | 1.5 µM | > 100 µM | 0.25 | <0.01 | <0.26 |
| 5 µM | > 100 µM | CC[C@H](C)C[C@H](C)C[C@H](C)[C@@H](O[C@@H]1O[C@H](CO)[C@@H](O)[C@H](O)[C@@H]1O)[C@@H](C)/C=C(\C)[C@@H](O)[C@@H](C)/C=C(\C)[C@@H](O)[C@@H](C)/C=C(\C)[C@@H](O)[C@@H](C)C(=O)O | 2.4 µM | > 100 µM | 0.25 | <0.05 | <0.3 |
| – | – | CCCCCC#CCC#CCC#CCC#CCCCC(=O)O | 3.4 µM | > 100 µM | – | – | – |
| 1.25 µM | 50 µM (≈ 41 µg/mL) | CC[C@H](C)C[C@H](C)C[C@H](C)[C@@H](O[C@@H]1O[C@H](COC(C)=O)[C@@H](O)[C@H](O)[C@@H]1O)[C@@H](C)/C=C(\C)[C@@H](O)[C@@H](C)/C=C(\C)[C@@H](O)[C@@H](C)/C=C(\C)C(=O)OC[C@@H](O)[C@@H](O)[C@H](O)CO | 1.2 µM | 41 µM | 0.25 | 0.03 | 0.28 |
| 1.25 µM | 50 µM (≈ 42.5 µg/mL) | CC[C@H](C)C[C@H](C)C[C@H](C)[C@@H](O[C@@H]1O[C@H](COC(C)=O)[C@@H](O)[C@H](O)[C@@H]1O)[C@@H](C)/C=C(\C)[C@@H](O)[C@@H](C)/C=C(\C)[C@@H](O)[C@@H](C)/C=C(\C)C(=O)OC[C@@H](O)[C@@H](O)[C@H](O)[C@H](O)CO | 1.5 µM | 36.3 µM | 0.25 | 0.03 | 0.28 |
| 5 µM | > 100 µM | CCC(C)CC(C)CC(C)C(O[C@@H]1O[C@H](CO)[C@@H](O)[C@H](O)[C@@H]1O)C(C)/C=C(\C)C(O)C(C)/C=C(\C)C(O)C(C)C(=O)O (stereo partly specified) | 5 µM | > 100 µM | 0.25 | <0.05 | <0.3 |
| 5 µM | > 100 µM | CC[C@H](C)C[C@H](C)C[C@H](C)[C@@H](O[C@@H]1O[C@H](CO)[C@@H](O)[C@H](O)[C@@H]1O)[C@@H](C)/C=C(\C)[C@@H](O)[C@@H](C)/C=C(\C)[C@@H](O)[C@@H](C)/C=C(\C)C(=O)OC[C@@H](O)[C@@H](O)[C@H](O)[C@H](O)CO | 1.1 µM | > 100 µM | 0.25 | <0.05 | <0.3 |
| 1.25 µM | 50 µM (≈ 45.4 µg/mL) | CC[C@H](C)C[C@H](C)C[C@H](C)[C@@H](O[C@@H]1O[C@H](COC(C)=O)[C@@H](O)[C@H](O)[C@@H]1O)[C@@H](C)/C=C(\C)[C@@H](O)[C@@H](C)/C=C(\C)[C@@H](O)[C@@H](C)/C=C(\C)[C@@H](O)[C@@H](C)C(=O)OC[C@@H](O)[C@@H](O)[C@H](O)[C@H](O)CO | 1.5 µM | 24.1 µM | 0.25 | 0.03 | 0.28 |

Source: ChEMBL document CHEMBL3351239, “Polyketide glycosides from Bionectria ochroleuca inhibit Candida albicans biofilm formation” (J Nat Prod, 2014)
